Results on 31 molecules are retold here after ChEMBL document CHEMBL4011628, “Pharmacophore Identification and Scaffold Exploration to Discover Novel, Potent, and Chemically Stable Inhibitors of Acid Ceramidase in Melanoma Cells” (J Med Chem, 2017).

Data set [1] can be described thus: Half life in mouse plasma at 2 uM up to 120 mins by UPLC/MS analysis. The format is ADME, cell-free. An outline of the steps: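 Mouse plasma with 5% DMSO, prewarmed 15 min at 37 °C; compound final 2.0 μM. Aliquots at 0, 5, 15, 30, 60 and 120 min quenched in cold ACN containing 200 nM warfarin internal standard. Spun 3500g, 15 min, 4 °C; supernatant run on UPLC/MS TQD. Half-life from one-phase decay fit of peak area versus time.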

The target of data set [2] is Acid ceramidase (Homo sapiens, UniProt Q13510). Description: Inhibition of human C-terminal His-tagged acid ceramidase variant 1 expressed in HEK293 cells using fluorogenic substrate Rbm-14-12 preincubated for 30 mins followed by substrate addition measured after 1 hr by fluorogenic assay. The format is cell-based.
The nature of data set [3]: Half life in PBS buffer at pH 7.4 at 10 uM by UPLC/MS analysis. The format is physicochemical. In short, it runs like this: (§1)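 Compound taken from 10 mM DMSO stock to 10 μM in PBS pH 7.4 (prewarmed) or acetate pH 4.5, held at 37 °C with shaking. Samples taken over time and diluted in ACN. Analysed by UPLC BEH C18 (30–100% ACN over 4 min) with qTOF HRMS in positive ion mode. Half-life from one-phase decay fit of peak area versus time.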

The nature of data set [4]: Half life in acetate buffer at pH 4.5 at 10 uM by UPLC/MS analysis. The class given is physicochemical. In short, it runs like this: as §1
The target of data set [5] is T1, Acid ceramidase (Homo sapiens) (UniProt Q13510).
T1 sequence (whole entry): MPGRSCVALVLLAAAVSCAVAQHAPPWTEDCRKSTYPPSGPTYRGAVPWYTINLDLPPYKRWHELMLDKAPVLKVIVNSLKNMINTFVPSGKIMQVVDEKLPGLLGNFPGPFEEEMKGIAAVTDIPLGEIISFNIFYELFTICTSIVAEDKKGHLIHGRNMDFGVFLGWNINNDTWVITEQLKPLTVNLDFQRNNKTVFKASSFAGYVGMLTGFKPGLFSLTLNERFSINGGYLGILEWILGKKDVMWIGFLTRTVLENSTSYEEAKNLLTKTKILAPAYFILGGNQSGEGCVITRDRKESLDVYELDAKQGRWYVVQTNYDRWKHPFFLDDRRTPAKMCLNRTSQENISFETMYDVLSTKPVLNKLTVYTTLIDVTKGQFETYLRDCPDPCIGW
Kind of data set: Covalent binding affinity to recombinant human acid ceramidase assessed as N-terminal CTSIVAEDK peptide adduct formation at 10:1 molar ratio of compound to protein after 1 hr by trypsin digestion-based UPLC-MS analysis. In short, it runs like this:
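Purified recombinant human AC (10 μg) preincubated 1 h at 37 °C in 20 mM acetate pH 4.5 with 3 mM DTT. Compound then added at 10:1 molar ratio to protein, 1 h at 37 °C; DMSO control. Stopped with cold acetone, pellet dried, redissolved in 50 mM (NH4)2CO3 pH 8. Trypsin 1:50 w/w overnight at 37 °C; peptides read by LC-MS.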

Data set [6] concerns G-361. Description: Cytotoxicity against human G361 cells assessed as […] in cell viability after 72 hrs by MTT assay. The class given is cell-based. Conditions: g-361, 72 h.
In data set [7] the test system is A-375. Description: Cytotoxicity against human A375 cells assessed as […] in cell viability after 72 hrs by MTT assay. The class given is cell-based. Conditions: a-375, 72 h.
Data set [8] addresses T2, Acid ceramidase (Homo sapiens, UniProt Q13510).
T2 sequence (Q13510 whole entry): T1 sequence (whole entry)
Description: Inhibition of acid ceramidase in human A375 cells using fluorogenic substrate Rbm-14-12 preincubated for 2 hrs followed by substrate addition measured after 3 hrs by fluorogenic assay. The format is cell-based. In short, it runs like this: (§2)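 A375 (5 × 10^4) or G-361 (2.5 × 10^4) cells grown in DMEM with 10% FBS and 2 mM glutamine. Compounds or DMSO added 24 h after seeding, 2 h at 37 °C. Rbm-14-12 then added to 20 μM final for 3 h. Stopped with methanol/NaIO4; fluorescence read at ex 355/em 460. Run in triplicate; IC50 from four-parameter fit, mean ± SD of two independent experiments.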

Data set [9] concerns the target T2, Acid ceramidase. Description: Inhibition of acid ceramidase in human G361 cells using fluorogenic substrate Rbm-14-12 preincubated for 2 hrs followed by substrate addition measured after 3 hrs by fluorogenic assay. The format is cell-based. An outline of the steps: as §2

The source made the active and inactive calls. No cut-off for these calls is given here.

For `CCCCCCNC(=O)n1nnc2ncccc21`, the half-life at 2 µM in data set [1] is less than 5 min. In data set [2], the midpoint of inhibition, the IC50, lay at 2.2 nM. Moreover, the half-life at 10 µM in data set [3] is 2 min; in [4] it was more than 120 min.
For the molecule `O=C(NCCCCc1ccccc1)N1C(=O)c2ccccc2C1=O`, in [1], the half-life at 2 µM stood at 23 min. This molecule returned an IC50 in data set [2] of 2.4 nM. Further, the results for the half-life at 10 µM in data set [3] and in data set [4] were 6 min and more than 120 min, respectively.
In data set [2], `O=C(NCCCCc1ccccc1)Nc1nc2ccccc2s1` came in with an IC50 of more than 10000 nM.
As to `O=C(NCCCCc1ccccc1)n1cnc2ccccc21`, the result in [5] was Active. The Activity entry in data set [6] and in data set [7] was “Non-Toxic” each time. In [1], this molecule displayed a half-life at 2 µM of more than 120 min. Further, the IC50 in data set [8] is 75.6 nM; in [9] it was 230 nM; in data set [2], 2.5 nM. For the same molecule, the results for the half-life at 10 µM in data set [3] and in data set [4] were 50 min and more than 120 min, respectively.
In data set [1], `O=C(NCCCCc1ccccc1)n1c(=O)n(C(=O)NCCCCc2ccccc2)c2ccccc21` had a half-life at 2 µM of more than 120 min. Further, in [2], the IC50 turned out to be 21 nM. Also, the half-life at 10 µM in data set [3] and in data set [4] was more than 120 min throughout.
Regarding `Cc1cccc(CNC(=O)n2c(N)nc3ccccc32)c1`, the half-life at 2 µM in data set [1] is less than 5 min. This molecule also showed an IC50 in data set [2] of 8.5 nM. The half-life at 10 µM amounted to 11 min in [3] and 27 min in [4].
In the case of `CCCCCCNC(=O)n1ncc2ccccc21`, in data set [1], the half-life at 2 µM was more than 120 min. Moreover, in data set [2], the IC50 stood at 9.9 nM. For the same molecule, the half-life at 10 µM in data set [3] is 81 min; in data set [4], more than 120 min.
The molecule `Cc1ccccc1CNC(=O)n1c(N)nc2ccccc21` showed a half-life at 2 µM in data set [1] of less than 5 min. Also, the IC50 in data set [2] is 68.4 nM. Besides, the half-life at 10 µM was determined as 10 min in data set [3] and 27 min in data set [4].
`CCCCCCNC(=O)n1cnc2ccccc21` returned a half-life at 2 µM in data set [1] of more than 120 min. The same molecule came in with an IC50 in data set [2] of 6.6 nM. The values for the half-life at 10 µM in data set [3] and in data set [4] were 59 min and more than 120 min, respectively.
Take `COc1nc2ccccc2n1C(=O)NCCCCc1ccccc1`: the result in data set [5] was Active. The Activity entry in data set [6] and in data set [7] was “Non-Toxic” in each case. Moreover, the half-life at 2 µM in data set [1] is more than 120 min. The IC50 was determined as 967 nM in data set [8], 2780 nM in data set [9] and 13.9 nM in data set [2]. The half-life at 10 µM in data set [3] and in data set [4] was more than 120 min each time.
Regarding `O=C(NCc1ccccc1)n1cnc2ccccc21`, the Activity result in [6] and in data set [7] was “Non-Toxic” throughout. This molecule displayed a half-life at 2 µM in data set [1] of 108 min. Besides, the values for the IC50 in data set [8], in data set [9] and in data set [2] were 1060 nM, 2800 nM and 22.5 nM, respectively. Moreover, the results for the half-life at 10 µM in data set [3] and in [4] were more than 120 min and 94 min, respectively.
As to `CCCCCCNC(=O)Nc1nc2ccccc2[nH]1`, the IC50 in data set [2] was more than 10000 nM.
Consider `Cc1ccc(CNC(=O)n2c(N)nc3ccccc32)cc1`, for which, in data set [1], the half-life at 2 µM was less than 5 min. The same molecule yielded an IC50 in [2] of 7 nM. Moreover, the half-life at 10 µM turned out to be 23 min in [3] and 34 min in data set [4].
Turning to `Nc1nc2ccccc2n1C(=O)NCc1ccccc1`, the half-life at 2 µM in data set [1] was determined as 13 min. In [2], this molecule displayed an IC50 of 29.3 nM. Further, the half-life at 10 µM turned out to be 13 min in data set [3] and 42 min in data set [4].
In turn, `O=C(NCCCCc1ccccc1)n1nnc2ncccc21` yielded a half-life at 2 µM in data set [1] of less than 5 min. In [2], this molecule registered an IC50 of 1.3 nM. The half-life at 10 µM in [3] was 2 min; in data set [4] it was more than 120 min.
Regarding `O=C(NCCCCc1ccccc1)n1c(=O)[nH]c2ccccc21`, in [1], the half-life at 2 µM is more than 120 min. The same molecule had an IC50 in data set [2] of more than 10000 nM. Also, the half-life at 10 µM in data set [3] and in data set [4] was more than 120 min in each case.
`CCCCCCNC(=O)N1C(=O)c2ccccc2C1=O`: the half-life at 2 µM in [1] came out at 29 min. In addition, in [2], the IC50 turned out to be 7 nM. In addition, the half-life at 10 µM in data set [3] was 9 min; in data set [4], more than 120 min.
Consider `CCCCCCNC(=O)n1c(N)nc2ccccc21`, for which, in [2], half-maximal inhibition (IC50) required 2.4 nM.
As to `Cc1nc2ccccc2n1C(=O)NCCCCc1ccccc1`, in [1], the half-life at 2 µM worked out at 11 min. This molecule also registered an IC50 in data set [2] of 1 nM. In addition, the figures for the half-life at 10 µM in data set [3] and in data set [4] were 7 min and 8 min, respectively.
`CCCCCCNC(=O)Nc1nc2ccccc2o1`: the IC50 in [2] is more than 10000 nM.
On to `Cc1cccc(CNC(=O)n2cnc3ccccc32)c1`, for which, in [1], the half-life at 2 µM came out at 71 min. The same molecule registered an IC50 in [2] of 8.3 nM. In addition, the figures for the half-life at 10 µM in data set [3] and in [4] were 56 min and more than 120 min, respectively.
As for `Cc1ccc(CNC(=O)n2cnc3ccccc32)cc1`, the Activity entry in data set [6] and in [7] was “Non-Toxic” in each case. For the same molecule, the half-life at 2 µM in data set [1] is 94 min. The results for the IC50 in data set [8], in data set [9] and in data set [2] were 505 nM, 928 nM and 14.8 nM, respectively. Besides, the half-life at 10 µM in [3] and in data set [4] was more than 120 min each time.
As for `O=C(NCCCCc1ccccc1)n1ncc2ccccc21`, in data set [1], the half-life at 2 µM is more than 120 min. The IC50 in [2] came out at 4.7 nM. Also, the results for the half-life at 10 µM in data set [3] and in [4] were 134 min and more than 120 min, respectively.
Regarding `CCCCCCNC(=O)n1cc(F)c(=O)[nH]c1=O` [CARMOFUR], the IC50 in data set [8] is 191 nM; in [9], 758 nM; in data set [2], 20.7 nM.
In [2], `CCCCCCNC(=O)Nc1nc2ccccc2s1` returned an IC50 of more than 10000 nM.
`O=C(NCCCCc1ccccc1)Nc1nc2ccccc2o1`: in [2], the IC50 was more than 10000 nM.
`CCCCCCNC(=O)n1nnc2ccccc21` showed a half-life at 2 µM in data set [1] of 13 min. Further, the IC50 in data set [2] was determined as 4.1 nM. Further, the half-life at 10 µM in [3] was 17 min; in data set [4], more than 120 min.
For the molecule `Nc1nc2ccccc2n1C(=O)NCCCCc1ccccc1`, in [1], the half-life at 2 µM turned out to be 9 min. For the same molecule, in data set [2], the IC50 was found to be 0.9 nM. The half-life at 10 µM in data set [3] is 14 min; in data set [4] it was 43 min.
Regarding `O=C(NCCCCc1ccccc1)n1nnc2ccccc21`, the midpoint of inhibition in data set [2], the IC50, lay at 2.1 nM. Moreover, the half-life at 10 µM in [4] was more than 120 min.
Take `Cc1ccccc1CNC(=O)n1cnc2ccccc21`: the half-life at 2 µM in [1] turned out to be 44 min. In addition, inhibition in [2] was half-maximal at 55.9 nM (IC50). Moreover, the half-life at 10 µM was found to be 58 min in [3] and 82 min in data set [4].
In data set [2], `O=C(NCCCCc1ccccc1)Nc1nc2ccccc2[nH]1` showed an IC50 of more than 10000 nM.
